Measured values published in ChEMBL document CHEMBL4321838, “Drug Design Targeting T-Cell Factor-Driven Epithelial-Mesenchymal Transition as a Therapeutic Strategy for Colorectal Cancer” (J Med Chem, 2019).
In brackets after ≈: the same amount, converted by molar mass. Activity calls are given as the source filed them.

What was measured:
[1] = molecular target: T1, DNA topoisomerase 2-alpha (Homo sapiens, UniProt P11388); test: Poison activity at topoisomerase 2alpha in human SW620 cells assessed as induction of DNA double stranded break by measuring gamma H2AX phosphorylation up to 40 uM after 6 hrs by Hoechst-33342 staining based immunofluorescence assay; format: cell-based
T1 sequence (P11388 whole entry): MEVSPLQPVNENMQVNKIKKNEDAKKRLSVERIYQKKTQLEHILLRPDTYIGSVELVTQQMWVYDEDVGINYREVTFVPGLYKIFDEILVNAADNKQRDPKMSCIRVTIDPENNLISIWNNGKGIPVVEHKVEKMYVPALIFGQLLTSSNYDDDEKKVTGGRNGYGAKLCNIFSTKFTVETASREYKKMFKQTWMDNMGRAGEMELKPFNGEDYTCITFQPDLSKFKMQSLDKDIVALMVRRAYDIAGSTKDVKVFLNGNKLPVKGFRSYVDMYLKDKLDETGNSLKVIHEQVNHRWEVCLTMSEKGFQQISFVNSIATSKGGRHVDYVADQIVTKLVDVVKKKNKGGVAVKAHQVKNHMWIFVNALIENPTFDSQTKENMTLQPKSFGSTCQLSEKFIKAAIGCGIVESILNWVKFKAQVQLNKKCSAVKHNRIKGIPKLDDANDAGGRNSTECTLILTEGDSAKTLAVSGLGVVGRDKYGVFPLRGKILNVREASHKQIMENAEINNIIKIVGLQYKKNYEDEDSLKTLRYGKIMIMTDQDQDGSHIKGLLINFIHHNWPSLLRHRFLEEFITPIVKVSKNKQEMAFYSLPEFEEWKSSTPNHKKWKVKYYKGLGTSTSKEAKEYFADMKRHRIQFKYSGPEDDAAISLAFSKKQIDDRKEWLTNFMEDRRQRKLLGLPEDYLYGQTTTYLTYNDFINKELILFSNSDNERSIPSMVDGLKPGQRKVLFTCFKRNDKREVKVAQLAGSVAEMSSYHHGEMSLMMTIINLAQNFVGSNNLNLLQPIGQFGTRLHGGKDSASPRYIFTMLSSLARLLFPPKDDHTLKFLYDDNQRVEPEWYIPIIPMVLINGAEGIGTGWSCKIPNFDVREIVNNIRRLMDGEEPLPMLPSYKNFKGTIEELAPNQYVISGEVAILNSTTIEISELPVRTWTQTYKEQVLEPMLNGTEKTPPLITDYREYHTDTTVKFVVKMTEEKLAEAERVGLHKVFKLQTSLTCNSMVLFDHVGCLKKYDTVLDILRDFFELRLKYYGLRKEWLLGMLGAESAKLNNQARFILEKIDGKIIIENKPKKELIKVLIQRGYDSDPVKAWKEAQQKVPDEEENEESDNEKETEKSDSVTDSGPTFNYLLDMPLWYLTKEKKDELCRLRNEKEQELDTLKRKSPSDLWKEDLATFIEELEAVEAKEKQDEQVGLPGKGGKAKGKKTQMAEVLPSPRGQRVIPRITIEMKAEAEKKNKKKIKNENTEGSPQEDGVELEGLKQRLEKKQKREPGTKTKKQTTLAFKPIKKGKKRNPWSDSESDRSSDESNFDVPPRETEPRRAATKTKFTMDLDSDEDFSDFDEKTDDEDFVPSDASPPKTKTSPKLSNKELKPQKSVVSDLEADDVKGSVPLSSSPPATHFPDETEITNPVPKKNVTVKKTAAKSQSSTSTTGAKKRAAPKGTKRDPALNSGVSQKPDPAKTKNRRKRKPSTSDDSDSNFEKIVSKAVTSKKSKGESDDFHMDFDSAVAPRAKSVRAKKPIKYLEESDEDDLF
Method in brief: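 SW620 monolayers, 20,000 cells per well, treated with compound for 6 or 24 h. Fixed in 4% paraformaldehyde, then permeabilised and blocked. Stained with γ-H2AX antibody overnight at 4 °C, FITC secondary antibody, and Hoechst 33342, then imaged at 20x.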

[2] = molecular target: T1, DNA topoisomerase 2-alpha; test: Inhibition of topoisomerase 2alpha dependent TCF transcription in human SW620 organoids transduced with TOPflash luminescent reporter at 10 uM after 72 hrs by luciferase based TOPFlash reporter gene assay
[3] = molecular target: T1, DNA topoisomerase 2-alpha; test: Inhibition of topoisomerase 2alpha in human SW620 organoids transfected with VimPro-GFP reporter assessed as reversion of epithelial-mesenchymal transition by measuring reduction in vimentin expression at 10 uM after 72 hrs by Hoechst 33342 staining based GFP reporter gene assay
Method in brief: (§1)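 SW620 cells stably carrying VimPro-GFP or EcadPro-mCherry (puromycin selected) grown as organoids and dosed 72 h. Stained with 16 μM Hoechst 33342 for 1 h and imaged as 15 z-layers, 26.5 μm apart. Nuclei segmented and GFP- or mCherry-positive cells counted above background thresholds. Percent positive cells normalised to DMSO.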

[4] = molecular target: T1, DNA topoisomerase 2-alpha; test: Inhibition of topoisomerase 2alpha in human SW620 organoids transfected with EcadPro-RFP reporter assessed as reversion of epithelial-mesenchymal transition by measuring increase in E-cadherin expression at 10 uM after 72 hrs by Hoechst 33342 staining based mCherryRFP reporter gene assay; method in brief: as §1
SW-620 [5] = test: Anticlonogenic activity against human SW620 cells assessed as loss of cancer stem cell stemness by measuring inhibition of colony formation at 10 uM incubated for 24 hrs followed by replating and measured after 7 days by clonogenic assay; format: functional, cell-based
SW-620 [6] = test: Antiinvasive activity in human SW620 organoids transduced with NucLight-Red virus assessed as inhibition of cell invasion at 10 uM incubated for 72 hrs and measured after 72 hrs by matrigel based fluorescence analysis; format: functional
Method in brief: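 NucLight-Red-labelled SW620 organoids treated 72 h at 10 μM in 0.1% DMSO, then dissociated. 5,000 live cells per well seeded in 50% Matrigel in the upper chamber of a migration plate, 0.5% FBS above and 20% FBS below. Invading cells tracked by bottom-side fluorescence over days, six replicates per condition.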

[7] = molecular target: T1, DNA topoisomerase 2-alpha; test: Inhibition of human topoisomerase 2alpha mediated decatenation at 30 uM using kDNA as susbtrate preincubated for 20 mins followed by substrate and ATP addition and measured after 1 hr by ethidium bromide staining based gel electrophoresis method relative to control
Method in brief: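 Human TOP2A (3 U) preincubated 20 min at 37 °C with compound at 30 μM in 1.2% DMSO. Reaction started with 2 mM ATP and 35 ng kDNA and run 1 h at 37 °C. Products resolved on 0.8% agarose in TBE with 0.2 μg/mL ethidium bromide; decatenated bands compared with vehicle.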

[8] = molecular target: T1, DNA topoisomerase 2-alpha; test: Inhibition of topoisomerase 2alpha dependent TCF transcription in human SW620 organoids transduced with TOPflash luminescent reporter after 72 hrs by luciferase based TOPFlash reporter gene assay
Method in brief: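 SW620 cells stably carrying pCDH-TOPflash-luc grown as organoids: 5,000 cells per U-bottom well in phenol red-free RPMI with 5% FBS and 2% Matrigel, 72 h. Inhibitor then applied 72 h. One-Glo luciferase and CellTiter-Glo 3D added 1:1. Luciferase signal normalised to viability, then to DMSO controls.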

SW-620 [9] = test: Cytotoxicity against human SW620 organoids assessed as cell death with loss of membrane integrity after 72 hrs by CellTox Green assay; format: functional, cell-based; details: SW-620, 72 h
Method in brief: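 SW620 tumor organoids exposed 72 h to inhibitor over 0–40 μM together with CellTox Green Express (0.5X). Whole-well mean fluorescence imaged (ex 488, em 500–550 nm). Normalised to lysis buffer as 0% viability and 0.4% DMSO as 100% viability.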

[10] = molecular target: T1, DNA topoisomerase 2-alpha; test: Inhibition of topoisomerase 2alpha in human SW620 organoids transfected with VimPro-GFP reporter assessed as reversion of epithelial-mesenchymal transition by measuring reduction in vimentin expression up to 40 uM after 72 hrs by Hoechst 33342 staining based GFP reporter gene assay; method in brief: as §1
[11] = molecular target: T1, DNA topoisomerase 2-alpha; test: Inhibition of topoisomerase 2alpha in human SW620 organoids transfected with EcadPro-RFP reporter assessed as reversion of epithelial-mesenchymal transition by measuring increase in E-cadherin expression up to 40 uM after 72 hrs by Hoechst 33342 staining based mCherryRFP reporter gene assay; method in brief: as §1
SW-620 [12] = test: Induction of apoptosis in human SW620 organoids assessed as increase in cleaved caspase 3/7 level at 40 uM after 72 hrs by caspase-glo 3/7 luminescence assay relative to control; format: functional
Method in brief: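 SW620 cells, 2,000 per well in 384-well ultra-low attachment plates with 2% Matrigel, grown 72 h into organoids, then dosed 72 h. Caspase-Glo 3/7 reagent added 1:1 and shaken 30 min; luminescence read. Staurosporine served as positive control and 0.4% DMSO as negative control.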

[13] = Aqueous solubility of compound in PBS at 1 mg after 18 hrs by UV based analysis; format: physicochemical
Method in brief: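 Undissolved material removed by centrifugation at 5,000g for 45 min. UV absorption compared with a fully saturated 1-propanol solution; solubility derived by linear regression.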

[14] = Half life in CD-1 mouse microsomes measured up to 1 hr by LC-MS analysis; format: ADME, Microsome
Method in brief: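 Female CD-1 mouse liver microsomes (0.5 mg/mL), substrate 1 μg/mL and 1.5 mM NADPH in 0.1 M phosphate buffer pH 7.4 at 37 °C. Samples taken from 0 to 60 min and quenched with an equal volume of acetonitrile. Parent compound remaining measured by LC-MS/MS without internal standard.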

[15] = Cmax in CD-1 mouse at 50 mg/kg, ip by LC-MS/MS analysis; format: ADME, organism-based; design: dose 50 mg/kg, route intraperitoneal; details: in vivo
Method in brief: (§2)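 Female CD-1 mice, single IP injection at 50 mg/kg in 100% DMSO. Sampling from 0.25 to 24 h, three mice per time point (21 per compound). Heparinised blood was spun to plasma, mixed 1:1 with acidified acetonitrile (0.1% formic acid or 0.1% TFA depending on compound), centrifuged, then measured by LC-MS/MS.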

[16] = Tmax in CD-1 mouse at 50 mg/kg, ip by LC-MS/MS analysis; format: ADME, organism-based; details: in vivo; method in brief: as §2
Mus musculus = test: Apparent volume of drug distribution in CD-1 mouse at 50 mg/kg, ip by LC-MS/MS analysis; format: ADME, organism-based; details: in vivo; method in brief: as §2
[17] = AUC(0 to t) in CD-1 mouse at 50 mg/kg, ip by LC-MS/MS analysis; format: ADME, organism-based; details: in vivo; method in brief: as §2
[18] = Clearance in CD-1 mouse at 50 mg/kg, ip by LC-MS/MS analysis; format: ADME, organism-based; details: in vivo; method in brief: as §2
[19] = Half life of terminal disposition phase in CD-1 mouse at 50 mg/kg, ip by LC-MS/MS analysis; format: ADME, organism-based; details: in vivo, read-out: t1/2lambda (converted); method in brief: as §2
SW-620 [20] = test: Induction of early stage cell death in human SW620 organoids transfected with EcadPro-RFP reporter assessed as loss of RFP reporter activity at 40 uM at after 72 hrs by Hoechst 33342 staining based mCherryRFP reporter gene assay; details: sw-620, 72 h
[21] = Drug metabolism in CD-1 mouse active microsomes assessed as CYP450-mediated oxidative phase 1 metabolite formation measured within 30 mins by LC-MS/MS analysis; format: ADME; details: 0.5 h
[22] = Metabolic stability in CD-1 mouse inactive microsomes incubated for 1 hr by LC-MS/MS analysis; format: ADME, Microsome
[23] = Drug metabolism in CD-1 mouse active microsomes assessed as CYP450-mediated oxidative phase 1 metabolite formation by LC-MS/MS analysis
SW-620 [24] = test: Cytotoxicity against human SW620 organoids assessed as growth inhibition at 10 uM after 72 hrs by brightfield imaging of organoid volume
[25] = Drug metabolism in CD-1 mouse active microsomes assessed as metabolite formation at rate of first-order kinetics by LC-MS/MS analysis; format: ADME, Microsome
[26] = Drug metabolism in CD-1 mouse active microsomes assessed as metabolite formation at rate of biphasic kinetics by LC-MS/MS analysis; format: ADME, Microsome

With `CC(=O)Nc1ccc2c(-c3cc(F)ccc3O)ccnc2c1O` the Activity [1] was “Not Active”, the inhibition [2] was “Active” and the inhibition [3] was “Active”. For the same compound, the inhibition [4] was “Active”, the inhibition (SW-620 [5]) was “Active” and the inhibition (SW-620 [6]) was “Active”. It also gave an inhibition [7] of 99%, an IC50 [8] of 2.4 µM and an EC50 (SW-620 [9]) of over 30 µM. The inhibition [10] was “Active”, the inhibition [11] was “Active” and the Activity (SW-620 [12]) was “Active”. It also gave a solubility thermodynamic at 18 h [13] of 450 µg/mL (≈ 1440 µM), a t1/2 [14] of 6.72 min and a Cmax [15] of 19000 ng/mL. For the same compound, the Tmax [16] was 15 min, the Vz (Mus musculus) was 10.9 L/kg and the AUC(0-t) [17] was 12500 ng·h/mL. The CL/F [18] was 64.5 mL/min/kg, the half-life [19] was 118 min and the Activity (SW-620 [20]) was “Active”. For the same compound, the Drug metabolism [21] was “Metabolite_Detected”, the Stability [22] was “Stable” and the Drug metabolism [23] was “Metabolite_Notdetected”. The “growth inhibition (GI)” value (SW-620 [24]) was “Active”.

For `CC(=O)Nc1ccc2c(-c3ccsc3)ccnc2c1O`, the inhibition [7] was 92%, the Drug metabolism [21] was “Metabolite_Detected” and the Stability [22] was “Stable”. The Drug metabolism [25] was “Metabolite_Notdetected”, the Drug metabolism [26] was “Metabolite_Detected” and the Drug metabolism [23] was “Metabolite_Notdetected”.
